Measurements of several laboratories.
Route: intravenous

| SMILES | species | sample | dose | setting | endpoint | result |
| --- | --- | --- | --- | --- | --- | --- |
| [2H]C([2H])(c1cc(F)c(F)cc1F)n1c(=O)n(Cc2ncn(C)n2)c(=O)[nH]/c1=N\c1cc2cn(C)nc2cc1Cl | male Sprague-Dawley rat | plasma | 5 mg/kg |  | clearance | 1.11 mL/min/kg |
| CCCC[C@@H]1NC(=O)[C@H](Cc2ccc(O)cc2)NC(=O)[C@@H]2CCCN2C(=O)[C@H](CC(=O)O)NC(=O)[C@H](C)NC(=O)[C@H](Cc2ccccc2)NC(=O)[C@@H]2CSCCC(=O)N3CN(CN(C3)C(=O)CCSC[C@@H](C(=O)N[C@@H](C)C(N)=O)NC1=O)C(=O)CCSC[C@H](NC(=O)[C@H](C)NC(C)=O)C(=O)N[C@@H]([C@@H](C)CC)C(=O)N[C@@H](CCC(=O)O)C(=O)N[C@@H](CCC(=O)O)C(=O)N[C@H](CCCCNC(=O)CCc1cn(CCOCCOCCOCCN(CCOCCOCCOCCC(=O)N[C@H]3CSCCC(=O)N4CN5CN(C4)C(=O)CCSC[C@H](NC(=O)[C@@H](CC(=O)O)NC(=O)[C@H](Cc4cccc6ccccc46)NC(=O)[C@@H]4CCCN4C3=O)C(=O)N[C@@H](CCSC)C(=O)N[C@@H](CCCCNC(=N)N)C(=O)N[C@@H](CC(=O)O)C(=O)N[C@@H](Cc3c[nH]c4ccccc34)C(=O)N[C@@H](CO)C(=O)N[C@@H]([C@@H](C)O)C(=O)N3CCC[C@H]3C(=O)N3C[C@H](O)C[C@H]3C(=O)N[C@@H](Cc3c[nH]c4ccccc34)C(=O)N[C@H](C(N)=O)CSCCC5=O)CCOCCOCCOCCn3cc(CCC(=O)NCCCC[C@H]4NC(=O)[C@H](CCC(=O)O)NC(=O)[C@H](CCC(=O)O)NC(=O)[C@H]([C@@H](C)CC)NC(=O)[C@@H](NC(=O)[C@H](C)NC(C)=O)CSCCC(=O)N5CN6CN(C5)C(=O)CCSC[C@H](NC(=O)[C@H](Cc5ccc(O)cc5)NC(=O)[C@H](CCC(N)=O)NC4=O)C(=O)N[C@@H](Cc4ccccc4)C(=O)N[C@@H](C)C(=O)N[C@@H](CC(=O)O)C(=O)N4CCC[C@H]4C(=O)N[C@@H](Cc4ccc(O)cc4)C(=O)N[C@@H](CCCC)C(=O)N[C@H](C(=O)N[C@@H](C)C(N)=O)CSCCC6=O)nn3)nn1)C(=O)N[C@@H](CCC(N)=O)C(=O)N[C@@H](Cc1ccc(O)cc1)C(=O)N2 | rat | plasma | 2 mg/kg |  | clearance | 9.8 mL/min/kg |
| Cc1cc(C)nc(Nc2ncc(C(=O)NCCc3c(C)[nH]c4ccccc34)cn2)c1 | Sprague-Dawley rat | plasma |  |  | clearance | 81 mL/min/kg |
| CN(C)C(=O)Oc1cc(OC(=O)N(C)C)cc(-c2cc3ccc(O)cc3o2)c1 | male rat | plasma | 5 mg/kg |  | clearance | 140 mL/min/kg |
| CCCCCCCC(=O)N[C@@H](CCCCN)C(=O)N[C@@H](CCCCN)C(=O)N[C@@H](C)C(=O)N[C@@H](CC(C)C)C(=O)N[C@@H](CCCCN)C(=O)N[C@@H](CC(C)C)C(=O)N[C@@H](C)C(=O)N[C@@H](CCCCN)C(=O)N[C@@H](CCCCN)C(=O)N1CCC[C@H]1C(=O)N[C@@H](CC(C)C)C(=O)N[C@@H](CCCCN)C(=O)N[C@@H](CC(C)C)C(=O)N[C@@H](CC(C)C)C(=O)N[C@@H](CCCCN)C(N)=O | male Sprague-Dawley rat | blood | 3 mg/kg | infusion | clearance | 192 mL/min/kg |
| C[C@H](C(=O)N[C@H]1COc2ccccc2[C@@H]1S(C)(=O)=O)c1ccc(F)cc1 | male Sprague-Dawley rat | plasma | 0.5 mg/kg |  | clearance | 10 mL/min/kg |
| N=c1c2c(-c3ccccc3)c(-c3ccccc3)n(Cc3ccccc3)c2ncn1[C@H]1CC[C@H](O)CC1 | male Sprague-Dawley rat | plasma | 2 mg/kg | single dose | clearance | 19.6 mL/min/kg |
| O=C1c2cc(COc3ccccc3)nn2CCC1c1ccc(F)cc1 (stereo not drawn) | male Sprague-Dawley rat | plasma | 0.2 mg/kg |  | clearance | 120 mL/min/kg |
| CCCC[C@@H]1NC(=O)[C@H](Cc2ccc(O)cc2)NC(=O)[C@@H]2CCCN2C(=O)[C@H](CC(=O)O)NC(=O)[C@H](C)NC(=O)[C@H](Cc2ccccc2)NC(=O)[C@@H]2CSCCC(=O)N3CN(CN(C3)C(=O)CCSC[C@H](NC(C)=O)C(=O)N[C@@H](CC(C)(C)C)C(=O)N[C@@H](CCC(=O)O)C(=O)N[C@@H](CCC(=O)O)C(=O)N[C@H](CCCCNC(=O)CCc3cn(CCOCCOCCOCCN(CCOCCOCCOCCC(=O)N[C@H]4CSCCC(=O)N5CN6CN(C5)C(=O)CCSC[C@H](NC(=O)[C@@H](CC(=O)O)NC(=O)[C@H](Cc5cccc7ccccc57)NC(=O)[C@@H]5CCCN5C4=O)C(=O)N[C@@H](CCSC)C(=O)N[C@@H](CCCCNC(=N)N)C(=O)N[C@@H](CC(=O)O)C(=O)N[C@@H](Cc4c[nH]c5ccccc45)C(=O)N[C@@H](CO)C(=O)N[C@@H]([C@@H](C)O)C(=O)N4CCC[C@H]4C(=O)N4C[C@H](O)C[C@H]4C(=O)N[C@@H](Cc4c[nH]c5ccccc45)C(=O)N[C@H](C(N)=O)CSCCC6=O)CCOCCOCCOCCn4cc(CCC(=O)NCCCC[C@H]5NC(=O)[C@H](CCC(=O)O)NC(=O)[C@H](CCC(=O)O)NC(=O)[C@H](CC(C)(C)C)NC(=O)[C@@H](NC(C)=O)CSCCC(=O)N6CN7CN(C6)C(=O)CCSC[C@H](NC(=O)[C@H](Cc6ccc(O)cc6)NC(=O)[C@@H]6CCCN6C5=O)C(=O)N[C@@H](Cc5ccccc5)C(=O)N[C@@H](C)C(=O)N[C@@H](CC(=O)O)C(=O)N5CCC[C@H]5C(=O)N[C@@H](Cc5ccc(O)cc5)C(=O)N[C@@H](CCCC)C(=O)N[C@H](C(N)=O)CSCCC7=O)nn4)nn3)C(=O)N3CCC[C@H]3C(=O)N[C@@H](Cc3ccc(O)cc3)C(=O)N2)C(=O)CCSC[C@@H](C(N)=O)NC1=O | rat | plasma | 2 mg/kg |  | clearance | 11 mL/min/kg |
| O=C(O)CCCO | male Sprague-Dawley rat | urine | 600 mg/kg |  | renal clearance | 1.89 mL/min/kg |
| CCCC[C@@H]1NC(=O)[C@H](Cc2ccc(O)cc2)NC(=O)[C@@H]2CCCN2C(=O)[C@H](CC(=O)O)NC(=O)[C@H](C)NC(=O)[C@H](Cc2ccccc2)NC(=O)[C@@H]2CSCCC(=O)N3CN(CN(C3)C(=O)CCSC[C@@H](C(=O)N[C@@H](CNC(=O)CCc3cn(CCOCCOCCOCCN(CCOCCOCCOCCC(=O)N[C@H]4CSCCC(=O)N5CN6CN(C5)C(=O)CCSC[C@H](NC(=O)[C@@H](CC(=O)O)NC(=O)[C@H](Cc5cccc7ccccc57)NC(=O)[C@@H]5CCCN5C4=O)C(=O)N[C@@H](CCSC)C(=O)N[C@@H](CCCCNC(=N)N)C(=O)N[C@@H](CC(=O)O)C(=O)N[C@@H](Cc4c[nH]c5ccccc45)C(=O)N[C@@H](CO)C(=O)N[C@@H]([C@@H](C)O)C(=O)N4CCC[C@H]4C(=O)N4C[C@H](O)C[C@H]4C(=O)N[C@@H](Cc4c[nH]c5ccccc45)C(=O)N[C@H](C(N)=O)CSCCC6=O)CCOCCOCCOCCn4cc(CCC(=O)NC[C@H](NC(=O)[C@@H]5CSCCC(=O)N6CN7CN(C6)C(=O)CCSC[C@H](NC(=O)[C@H](Cc6ccc(O)cc6)NC(=O)[C@@H]6CCCN6C(=O)[C@@H](C)NC(=O)[C@H](CCC(=O)O)NC(=O)[C@@H]6CCCN6C(=O)[C@H](CC(C)(C)C)NC(=O)[C@@H](NC(C)=O)CSCCC7=O)C(=O)N[C@@H](Cc6ccccc6)C(=O)N[C@@H](C)C(=O)N[C@@H](CC(=O)O)C(=O)N6CCC[C@H]6C(=O)N[C@@H](Cc6ccc(O)cc6)C(=O)N[C@@H](CCCC)C(=O)N5)C(N)=O)nn4)nn3)C(N)=O)NC1=O)C(=O)CCSC[C@H](NC(C)=O)C(=O)N[C@@H](CC(C)(C)C)C(=O)N1CCC[C@H]1C(=O)N[C@@H](CCC(=O)O)C(=O)N[C@H](C)C(=O)N1CCC[C@H]1C(=O)N[C@@H](Cc1ccc(O)cc1)C(=O)N2 | rat | plasma | 2 mg/kg |  | clearance | 8.7 mL/min/kg |
| Cn1cnc(Cn2c(=O)[nH]/c(=N\c3cc4cn(C)nc4cc3Cl)n(Cc3cc(F)c(F)cc3F)c2=O)n1 | male Sprague-Dawley rat | plasma | 5 mg/kg |  | clearance | 1.03 mL/min/kg |
